Measured values as given in ChEMBL document CHEMBL3785029, “Synthesis and Characterization of Fatty Acid Conjugates of Niacin and Salicylic Acid” (J Med Chem, 2016).
The source made the active and inactive calls. No cut-off for these calls is given here.

Tests used:
[1] = Drug uptake in endoplasmic reticulum of CellLight ER-RFP-treated human HuH7 cells at 25 uM after 30 mins by DAPI staining-based confocal microscopy in presence of endocytosis inhibitor dynasore; type: ADME, cell-based; conditions: huh-7, 0.5 h
In short: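 HuH-7 cells were transduced with CellLight ER-RFP BacMam 2.0 for 48 h and pretreated with 80 µM dynasore. They were then exposed to compound for 30 min, fixed in 4% formaldehyde for 2 min at 37 °C and mounted with anti-fade DAPI. Imaging was by confocal microscopy with a 63X lens.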

[2] = Drug uptake in lysosomes of CellLight ER-RFP/BacMam 2-treated human HuH7 cells at 25 uM after 30 mins by DAPI staining-based confocal microscopy; type: ADME, cell-based, Lysosome; conditions: huh-7, 0.5 h
In short: (§1)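 HuH-7 hepatocellular carcinoma cells were plated overnight in DMEM with 10% FBS. They were transduced for 48 h with BacMam CellLight ER-RFP or Late Endosomes-RFP organelle markers. Cells were then exposed for 30 min to fluorescent cis-parinaric acid conjugate in DMEM at 25 µM. They were fixed in 4% paraformaldehyde for 2 min at 37 °C, washed with PBS, mounted with anti-fade DAPI and imaged by confocal microscopy at 63X.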

[3] = Drug uptake in endoplasmic reticulum of CellLight ER-RFP/BacMam 2-treated human HuH7 cells at 25 uM after 30 mins by DAPI staining-based confocal microscopy; type: ADME, cell-based; conditions: huh-7, 0.5 h
In short: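 HuH-7 cells were plated overnight in 10% FBS DMEM and transduced with CellLight ER-RFP BacMam 2.0 for 48 h. They were then exposed to fluorescent conjugate at 25 µM in DMEM for 30 min, fixed in 4% paraformaldehyde for 2 min at 37 °C and washed with PBS. Imaging was by confocal microscopy with a 63X lens.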

[4] = target: T1, Sterol regulatory element-binding protein 2 (Homo sapiens) (UniProt Q12772); assay: Induction of SREBP2 maturation in human HepG2 cells at 10 uM after overnight incubation by immunoblot analysis; type: cell-based
T1 sequence (whole entry): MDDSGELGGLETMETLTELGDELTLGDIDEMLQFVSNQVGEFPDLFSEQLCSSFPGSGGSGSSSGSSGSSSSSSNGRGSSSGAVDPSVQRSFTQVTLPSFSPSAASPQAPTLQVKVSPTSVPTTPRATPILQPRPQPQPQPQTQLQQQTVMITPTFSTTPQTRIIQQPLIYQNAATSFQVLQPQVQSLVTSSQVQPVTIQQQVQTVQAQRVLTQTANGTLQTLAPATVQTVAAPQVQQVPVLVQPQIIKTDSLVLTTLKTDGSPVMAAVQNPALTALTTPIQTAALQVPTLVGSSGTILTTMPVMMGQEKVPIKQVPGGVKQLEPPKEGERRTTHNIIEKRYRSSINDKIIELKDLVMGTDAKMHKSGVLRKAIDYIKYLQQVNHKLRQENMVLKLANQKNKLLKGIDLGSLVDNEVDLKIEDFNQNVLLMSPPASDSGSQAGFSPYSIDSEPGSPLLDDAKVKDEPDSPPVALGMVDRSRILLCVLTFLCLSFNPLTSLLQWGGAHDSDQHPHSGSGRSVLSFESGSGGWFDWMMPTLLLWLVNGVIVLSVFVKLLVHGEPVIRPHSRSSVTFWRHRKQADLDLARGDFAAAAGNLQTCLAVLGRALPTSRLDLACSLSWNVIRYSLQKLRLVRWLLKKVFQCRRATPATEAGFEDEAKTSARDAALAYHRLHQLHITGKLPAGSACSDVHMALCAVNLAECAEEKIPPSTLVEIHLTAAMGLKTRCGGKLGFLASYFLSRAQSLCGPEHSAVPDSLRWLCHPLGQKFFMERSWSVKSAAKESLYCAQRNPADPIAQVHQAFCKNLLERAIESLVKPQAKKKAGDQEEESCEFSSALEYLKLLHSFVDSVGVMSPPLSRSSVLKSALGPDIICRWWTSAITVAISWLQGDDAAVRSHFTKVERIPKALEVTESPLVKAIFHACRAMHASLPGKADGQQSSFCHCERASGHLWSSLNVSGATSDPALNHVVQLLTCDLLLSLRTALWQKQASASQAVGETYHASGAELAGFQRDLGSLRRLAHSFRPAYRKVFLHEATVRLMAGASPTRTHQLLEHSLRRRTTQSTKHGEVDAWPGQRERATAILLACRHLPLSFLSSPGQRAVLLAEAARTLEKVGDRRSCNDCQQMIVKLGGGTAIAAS
In short: (§2)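 Human HepG2 cells were incubated with test agents, including 10 µM atorvastatin alone or combined with conjugate. The mature form of SREBP-2 protein was then assessed.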

[5] = tested on: Plasma; assay: Drug level in Sprague-Dawley rat plasma treated with N-(2-(4Z,7Z,10Z,13Z,16Z,19Z)-docosa-4,7,10,13,16,19-hexaenamidoethyl)-2-hydroxybenzamide at 300 mg/kg, po measured up to 24 hrs post dose; type: ADME, organism-based; conditions: in vivo
In short: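 Single oral dose of 300 mg/kg to Sprague Dawley rats. Plasma collected at 0, 0.5, 1, 2, 4, 8 and 24 hr. Analytes were the parent, the salicylate-linker and linker-DHA metabolites, salicylic acid and salicyluric acid; Cmax and AUClast derived.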

[6] = species on record: Mus musculus; conditions: 3.2 mM
[7] = Drug uptake in lysosomes of human HuH7 cells at 25 uM after 30 mins by LysoTracker/DAPI staining-based confocal microscopy; type: ADME, cell-based, Lysosome; conditions: huh-7, 0.5 h
[8] = Drug uptake in endoplasmic reticulum of human HuH7 cells at 25 uM after 30 mins by LysoTracker/DAPI staining-based confocal microscopy; type: ADME, cell-based; conditions: huh-7, 0.5 h; in short: as §1
[9] = species on record: Mus musculus; assay: Inhibition of NFkappaB in mouse RAW 264.7 cells at 78.7 uM preincubated for 2 hrs followed by LPS addition for 3 hrs by luciferase reporter gene assay relative to control; type: cell-based
[10] = Cmax in portal vein cannulated Sprague-Dawley rat at 30 mg/kg, po measured up to 140 mins; type: ADME, organism-based; design: dose 30 mg/kg, route oral; conditions: portal vein blood
In short: (§3)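 Sprague Dawley rats surgically fitted with indwelling jugular vein and portal vein cannulas; oral dosing, then serial blood draws from both portal and jugular veins at 10, 20, 40 min and 1, 2, 4, 6 hr post dose; plasma analysed for parent and metabolites by LC/MS/MS.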

[11] = Cmax in jugular vein cannulated Sprague-Dawley rat at 30 mg/kg, po measured up to 140 mins; type: ADME, organism-based; design: dose 30 mg/kg, route oral; conditions: jugular vein blood; in short: as §3
[12] = tested on: Rattus norvegicus; assay: Cmax in portal vein cannulated Sprague-Dawley rat assessed nicotinuric acid at 30 mg/kg, po measured up to 140 mins; type: ADME, organism-based; design: dose 30 mg/kg, route oral; conditions: in vivo; in short: as §3
[13] = tested on: Rattus norvegicus; assay: Cmax in jugular vein cannulated Sprague-Dawley rat assessed nicotinuric acid at 30 mg/kg, po measured up to 140 mins; type: ADME, organism-based; design: dose 30 mg/kg, route oral; conditions: in vivo; in short: as §3
[14] = tested on: Rattus norvegicus; assay: Cmax in portal vein cannulated Sprague-Dawley rat assessed as (S)-N-(pyrrolidin-3-yl)nicotinamide at 30 mg/kg, po measured up to 140 mins; type: ADME, organism-based; design: dose 30 mg/kg, route oral; conditions: in vivo; in short: as §3
[15] = tested on: Rattus norvegicus; assay: Cmax in jugular vein cannulated Sprague-Dawley rat assessed as (S)-N-(pyrrolidin-3-yl)nicotinamide at 30 mg/kg, po measured up to 140 mins; type: ADME, organism-based; design: dose 30 mg/kg, route oral; conditions: in vivo; in short: as §3
[16] = tested on: Rattus norvegicus; assay: Cmax in portal vein cannulated Sprague-Dawley rat assessed as N-(2-(methylamino)ethyl)nicotinamide at 30 mg/kg, po measured up to 140 mins; type: ADME, organism-based; design: dose 30 mg/kg, route oral; conditions: in vivo, BLD = below limit of detection; in short: as §3
[17] = tested on: Rattus norvegicus; assay: Cmax in jugular vein cannulated Sprague-Dawley rat assessed as N-(2-(methylamino)ethyl)nicotinamide at 30 mg/kg, po measured up to 140 mins; type: ADME, organism-based; design: dose 30 mg/kg, route oral; conditions: in vivo, BLD = below limit of detection; in short: as §3
[18] = tested on: Liver; assay: Drug uptake in Sprague-Dawley rat liver at 100 mg/kg, po qd for 3 days measured 4 hrs post last dose; type: ADME, organism-based; conditions: in vivo
In short: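 Sprague Dawley rats (n = 6) dosed 100 mg/kg once daily for 3 days; plasma and tissues collected four hours after the last dose and analysed for parent compound and metabolites.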

[19] = target: T2, Fatty-acid amide hydrolase 1 (Homo sapiens, UniProt O00519); assay: Drug metabolism in human HepG2 cells assessed as FAAH-mediated compound hydrolysis by measuring level of deuterium-labelled EPA-d5 released at 50 uM by LC/MS-MS analysis; type: ADME, cell-based; conditions: hepg2, 50 µM, TDE = time-dependent effect
T2 sequence (O00519 whole entry): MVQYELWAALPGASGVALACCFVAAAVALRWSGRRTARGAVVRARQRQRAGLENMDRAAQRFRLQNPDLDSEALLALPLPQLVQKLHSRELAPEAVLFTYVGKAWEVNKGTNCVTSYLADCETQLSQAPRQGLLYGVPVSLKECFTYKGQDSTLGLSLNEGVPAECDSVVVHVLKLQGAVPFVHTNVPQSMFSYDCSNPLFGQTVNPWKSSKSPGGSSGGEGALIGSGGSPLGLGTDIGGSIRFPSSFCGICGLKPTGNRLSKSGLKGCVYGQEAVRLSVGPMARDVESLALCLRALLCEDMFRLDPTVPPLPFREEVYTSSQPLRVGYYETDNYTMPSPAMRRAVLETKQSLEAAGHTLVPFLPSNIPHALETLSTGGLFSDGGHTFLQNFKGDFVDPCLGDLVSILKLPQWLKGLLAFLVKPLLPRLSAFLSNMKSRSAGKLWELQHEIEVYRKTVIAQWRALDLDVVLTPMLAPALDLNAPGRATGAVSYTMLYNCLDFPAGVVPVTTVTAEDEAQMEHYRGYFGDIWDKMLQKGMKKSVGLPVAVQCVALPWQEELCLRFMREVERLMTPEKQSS

[20] = target: T1, Sterol regulatory element-binding protein 2 (Homo sapiens); assay: Inhibition of SREBP2 in human HepG2 cells assessed as reduction of PCSK9 secretion at 50 uM after 16 hrs by ELISA; type: cell-based
In short: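 Human HepG2 cells were treated in culture. Secreted PCSK9 in the culture supernatant was quantified with a human-specific PCSK9 ELISA.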

[21] = target: T1, Sterol regulatory element-binding protein 2 (Homo sapiens); assay: Inhibition of SREBP2 maturation in human HepG2 cells at 50 uM after overnight incubation by immunoblot analysis; type: cell-based; in short: as §2
[22] = AUClast in Sprague-Dawley rat at 30 mg/kg, po administered as single dose measured up to 6 hrs post dose by LC/MS/MS analysis; conditions: in vivo
[23] = target: T1, Sterol regulatory element-binding protein 2 (Homo sapiens); conditions: HepG2, 10 uM
[24] = in vivo; conditions: Sprague-Dawley, rat, po, 30 mg/kg

## CC\C=C/C=C/C=C/C=C\CCCCCCCC(=O)NCCNC(=O)c1cccnc1
[1]
  Drug uptake: Not Active
[2]
  Drug uptake: Not Active
[3]
  Drug uptake: Active

## CC(C)c1c(C(=O)Nc2ccccc2)c(-c2ccccc2)c(-c2ccc(F)cc2)n1CC[C@@H](O)C[C@@H](O)CC(=O)O
[4]
  Activity: Active

## O=C(O)c1ccccc1O [SALICYLIC ACID]
[5]
  Drug metabolism: metabolite_detected
[6]
  inhibition: Active

## CC\C=C/C=C/C=C/C=C\CCCCCCCC(=O)O
[7]
  Drug uptake: Not Active
[8]
  Drug uptake: Not Active

## CC/C=C\C/C=C\C/C=C\C/C=C\C/C=C\C/C=C\CCC(=O)O
[9]
  inhibition: Active

## CC/C=C\C/C=C\C/C=C\C/C=C\C/C=C\CCCC(=O)N1CCC(NC(=O)c2cccnc2)C1 (single isomer, unassigned)
[10]
  Cmax: 5320 ng/mL
[11]
  Cmax: 564 ng/mL
[12]
  Cmax: 13 ng/mL
[13]
  Cmax: 11 ng/mL
[14]
  Cmax: 73 ng/mL
[15]
  Cmax: 35 ng/mL

## CC/C=C\C/C=C\C/C=C\C/C=C\C/C=C\CCCC(=O)N(C)CCNC(=O)c1cccnc1
[10]
  Cmax: 5060 ng/mL
[11]
  Cmax: 400 ng/mL
[12]
  Cmax: 11 ng/mL
[13]
  Cmax: 28 ng/mL
[16]
  Cmax: BLD
[17]
  Cmax: BLD
[18]
  Drug uptake: Active

## [2H]C([2H])([2H])C([2H])([2H])/C=C\C/C=C\C/C=C\C/C=C\C/C=C\CCCC(=O)NCCNC(=O)c1cccnc1
[19]
  Drug metabolism: tde

## CC/C=C\C/C=C\C/C=C\C/C=C\C/C=C\CCCC(=O)O
[20]
  inhibition: inactive
[21]
  inhibition: inactive

## NCCNC(=O)c1ccccc1O
[5]
  Drug metabolism: metabolite_detected

## O=C(O)CNC(=O)c1ccccc1O [SALICYLURIC ACID]
[5]
  Drug metabolism: metabolite_detected

## O=C(O)c1cccnc1 [NIACIN]
[21]
  inhibition: inactive
[22]
  AUC(0-t) at 6 h: 6980 ng·h/mL
[23]
  inhibition: inactive
[24]
  Cmax at 6 h: 7470 ng/mL

## CC\C=C/C=C/C=C/C=C\CCCCCCCC(=O)NCCNC(=O)c1ccccc1O
[3]
  Drug uptake: Active
